Measurements from ChEMBL document CHEMBL2321859, “Cytotoxic betulin-derived hydroxypropargylamines trigger apoptosis” (Bioorg Med Chem, 2013).
≈ marks a conversion by molar mass, not a printed value. Calls of active or inactive are those of the source. The rule behind the calls is not given here.

Tests used:
SW-1736 = experiment: Cytotoxicity against human SW1736 cells assessed as cell viability after 96 hrs by SRB assay; type: functional, cell-based
A549 [1] = experiment: Cytotoxicity against human A549 cells assessed as cell viability after 96 hrs by SRB assay; type: functional, cell-based
[2] = Cytotoxicity against human A253 cells assessed as cell viability after 96 hrs by SRB assay; type: functional, cell-based
A2780 = experiment: Cytotoxicity against human A2780 cells assessed as cell viability after 96 hrs by SRB assay; type: functional, cell-based
[3] = Cytotoxicity against human Lipo cells assessed as cell viability after 96 hrs by SRB assay; type: functional, cell-based
[4] = Cytotoxicity against human 518A2 cells assessed as cell viability after 96 hrs by SRB assay; type: functional, cell-based
DLD-1 = experiment: Cytotoxicity against human DLD1 cells assessed as cell viability after 96 hrs by SRB assay; type: functional, cell-based
8505C = experiment: Cytotoxicity against human 8505C cells assessed as cell viability after 96 hrs by SRB assay; type: functional, cell-based
NIH3T3 = experiment: Cytotoxicity against mouse NIH/3T3 cells assessed as cell viability after 96 hrs by SRB assay; type: cell-based; settings: NIH3T3, 96 h
MCF7 = experiment: Cytotoxicity against human MCF7 cells assessed as cell viability after 96 hrs by SRB assay; type: functional, cell-based
[5] = Solubility of the compound in water/DMSO mixture; type: physicochemical
Summary of the method: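 Solubility was measured in water/DMSO (95:5, v/v) by HPLC with UV/vis detection.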

A549 [6] = experiment: Induction of apoptosis in human A549 cells assessed as chromatin condensation by acridine orange/propidium iodide staining; type: functional, cell-based
A549 [7] = experiment: Induction of apoptosis in human A549 cells assessed as cell shrinking by acridine orange/propidium iodide staining; type: functional, cell-based
A549 [8] = experiment: Induction of apoptosis in human A549 cells assessed as membrane blebbing by acridine orange/propidium iodide staining; type: functional, cell-based
A549 [9] = experiment: Cell cycle arrest in human A549 cells assessed as accumulation at G2/M phase by acridine orange/propidium iodide staining; type: functional, cell-based
A549 [10] = experiment: Induction of apoptosis in human A549 cells assessed as DNA fragmentation by DNA laddering assay; type: functional, cell-based
Summary of the method: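 DNA fragmentation was checked by DNA laddering in treated human cancer cells, as an indicator of apoptotic cell death.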

A549 [11] = experiment: Induction of apoptosis in human A549 cells assessed as early apoptotic cells at 10 uM after 6 hrs by annexin V/propidium iodide staining-based FACS flow cytometric analysis relative to control; type: functional
Summary of the method: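 A549 cells incubated 6 h with compound, then analysed by FACS annexin V/propidium iodide assay. Phosphatidylserine translocation to the outer membrane was taken as the early-apoptosis marker. Cells were scored as percentage dying by necrosis versus programmed cell death. Betulinic acid and maslinic acid were the reference standards.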

[12] = water/DMSO mixture, read-out: solubility

| Structure (SMILES) | IC50 (SW-1736; Homo sapiens, SW-1736, 96 h) [µM] | IC50 (A549 [1]; Homo sapiens, A549, 96 h) [µM] | IC50 ([2]; Homo sapiens, A253, 96 h) [µM] | IC50 (A2780; Homo sapiens, A2780, 96 h) [µM] | IC50 ([3]; Homo sapiens, Lipo, 96 h) [µM] | IC50 ([4]; Homo sapiens, 518A2, 96 h) [µM] | IC50 (DLD-1; Homo sapiens, DLD-1, 96 h) [µM] | IC50 (8505C; Homo sapiens, 8505C, 96 h) [µM] | IC50 (NIH3T3) [µM] | IC50 (MCF7; Homo sapiens, MCF7, 96 h) [µM] | also measured |
| --- | --- | --- | --- | --- | --- | --- | --- | --- | --- | --- | --- |
| C=C(C)[C@@H]1CC[C@]2([C@H](O)C#CCN(CCC)CCC)CC[C@]3(C)[C@H](CC[C@@H]4[C@@]5(C)CC[C@H](OC(C)=O)C(C)(C)[C@@H]5CC[C@]43C)[C@@H]12 | 7.5 | 25.9 | 15.2 | 12 | 24.2 | 21 | 20.7 | 28 | > 30 | 16.5 | – |
| C=C(C)[C@@H]1CC[C@]2([C@H](O)C#CCN3CCCCCC3)CC[C@]3(C)[C@H](CC[C@@H]4[C@@]5(C)CC[C@H](OC(C)=O)C(C)(C)[C@@H]5CC[C@]43C)[C@@H]12 | 32.3 | 47 | 20.1 | 14.4 | > 30 | 22.4 | 40.8 | 32.3 | 17 | 13.5 | – |
| C=C(C)[C@@H]1CC[C@]2([C@H](O)C#CCN(C)C)CC[C@]3(C)[C@H](CC[C@@H]4[C@@]5(C)CC[C@H](OC(C)=O)C(C)(C)[C@@H]5CC[C@]43C)[C@@H]12.Cl | 6.5 | 11.1 | 6.4 | 4.9 | 8.6 | 7.2 | 12.9 | 6.7 | 5.8 | 3.7 | solubility [5, 12]: 312 µg/mL |
| C=C(C)[C@@H]1CC[C@]2([C@H](O)C#CCN3CCNCC3)CC[C@]3(C)[C@H](CC[C@@H]4[C@@]5(C)CC[C@H](OC(C)=O)C(C)(C)[C@@H]5CC[C@]43C)[C@@H]12.Cl | 7.7 | 6.5 | 4.6 | 2.7 | 2.7 | 5 | 5.2 | 6.9 | 4 | 2.5 | solubility [5, 12]: 178 µg/mL |
| C#C[C@H](O)[C@]12CC[C@@H](C(=C)C)[C@@H]1[C@H]1CC[C@@H]3[C@@]4(C)CC[C@H](OC(C)=O)C(C)(C)[C@@H]4CC[C@@]3(C)[C@]1(C)CC2 | 23 | 42.2 | 16.5 | 9.3 | 28.9 | 32.5 | > 30 | 22.9 | 32.3 | 20.5 | – |
| C=C(C)[C@@H]1CC[C@]2([C@@H](O)C#CCN3CCCC3)CC[C@]3(C)[C@H](CC[C@@H]4[C@@]5(C)CC[C@H](OC(C)=O)C(C)(C)[C@@H]5CC[C@]43C)[C@@H]12 | 20 | 12 | 10.4 | 8.3 | 11.6 | 12.1 | 18.8 | 11.1 | 14.5 | 7.7 | – |
| C#C[C@H](O)[C@]12CC[C@@H](C(=C)C)[C@@H]1[C@H]1CC[C@@H]3[C@@]4(C)CCC(=O)C(C)(C)[C@@H]4CC[C@@]3(C)[C@]1(C)CC2 | 18.4 | 21.2 | 13.4 | 9.8 | 21.7 | 22.4 | 19 | 16.7 | > 35 | 17.1 | – |
| C=C(C)[C@@H]1CC[C@]2([C@@H](O)C#CCN(CCC)CCC)CC[C@]3(C)[C@H](CC[C@@H]4[C@@]5(C)CC[C@H](OC(C)=O)C(C)(C)[C@@H]5CC[C@]43C)[C@@H]12.CI | 3.2 | 4.5 | 3.5 | 2.3 | 4.3 | 4.6 | 4.8 | 4.1 | 6.8 | 3.2 | Activity (A549 [6]): Active; Activity (A549 [7]): Active; Activity (A549 [8]): Active; Activity (A549 [9]): Active; Activity (A549 [10]): Active; Activity (A549 [11]): >90% |
| C=C(C)[C@@H]1CC[C@]2([C@H](O)C#CCN(C(C)C)C(C)C)CC[C@]3(C)[C@H](CC[C@@H]4[C@@]5(C)CC[C@H](O)C(C)(C)[C@@H]5CC[C@]43C)[C@@H]12 | 4 | 8.3 | 8.2 | 5.4 | 10.3 | 6.4 | 9.1 | 5.8 | 6.2 | 8.2 | – |
| C=C(C)[C@@H]1CC[C@]2([C@@H](O)C#CCN(Cc3ccccc3)Cc3ccccc3)CC[C@]3(C)[C@H](CC[C@@H]4[C@@]5(C)CC[C@H](OC(C)=O)C(C)(C)[C@@H]5CC[C@]43C)[C@@H]12 | > 70 | > 70 | > 70 | > 70 | > 70 | > 30 | > 70 | > 30 | > 70 | 27.2 | – |
| C=CCN(CC#C[C@@H](O)[C@]12CC[C@@H](C(=C)C)[C@@H]1[C@H]1CC[C@@H]3[C@@]4(C)CC[C@H](OC(C)=O)C(C)(C)[C@@H]4CC[C@@]3(C)[C@]1(C)CC2)CC=C [listing 1 of 2 here] | 48 | – | 43.1 | 18.2 | – | > 60 | 57.6 | > 60 | – | 31.1 | IC50 (A549 [1]; a549): > 30 µM; IC50 ([3]; lipo): 17 µM |
| C#C[C@H](O)[C@]12CC[C@@H](C(=C)C)[C@@H]1[C@H]1CC[C@@H]3[C@@]4(C)CC[C@H](O)C(C)(C)[C@@H]4CC[C@@]3(C)[C@]1(C)CC2 | 13 | 20.4 | 14.1 | 9.7 | 12.9 | 15.1 | 21.9 | 16.1 | 10.5 | 11.9 | – |
| C=C(C)[C@@H]1CC[C@]2([C@H](O)C#CCN(C3CCCCC3)C3CCCCC3)CC[C@]3(C)[C@H](CC[C@@H]4[C@@]5(C)CC[C@H](OC(C)=O)C(C)(C)[C@@H]5CC[C@]43C)[C@@H]12.Cl | > 30 | > 30 | > 30 | > 30 | > 30 | > 30 | > 30 | > 30 | > 30 | > 30 | solubility [5, 12]: 100 µg/mL |
| C=C(C)[C@@H]1CC[C@]2([C@H](O)C#CCN3CCCC3)CC[C@]3(C)[C@H](CC[C@@H]4[C@@]5(C)CCC(=O)C(C)(C)[C@@H]5CC[C@]43C)[C@@H]12 | 6 | 3.5 | 3.4 | 3.6 | 5.6 | 5.6 | 2.6 | 3.4 | 6.4 | 3.1 | solubility [5, 12]: 182 µg/mL (≈ 332 µM) |
| C=C(C)[C@@H]1CC[C@]2([C@H](O)C#CCN3CCSCC3)CC[C@]3(C)[C@H](CC[C@@H]4[C@@]5(C)CC[C@H](OC(C)=O)C(C)(C)[C@@H]5CC[C@]43C)[C@@H]12 | 3.7 | 16.3 | 7.5 | 4.3 | 3.5 | 9.3 | 19 | 2 | 8.8 | 3.8 | – |
| C=CCN(CC#C[C@@H](O)[C@]12CC[C@@H](C(=C)C)[C@@H]1[C@H]1CC[C@@H]3[C@@]4(C)CC[C@H](OC(C)=O)C(C)(C)[C@@H]4CC[C@@]3(C)[C@]1(C)CC2)CC=C [listing 2 of 2 here] | – | > 60 | – | – | 21.8 | – | – | – | > 60 | – | IC50 (SW-1736; sw-1736): 30.2 µM; IC50 ([2]; a253): 32.8 µM; IC50 (A2780; a2780): 12.4 µM; IC50 ([4]; 518a2): 52 µM; IC50 (DLD-1; dld-1): 44.2 µM; IC50 (8505C; 8505c): 47.9 µM; IC50 (MCF7; mcf7): 15.7 µM |
| C=C(C)[C@@H]1CC[C@]2(C(=O)O)CC[C@]3(C)[C@H](CC[C@@H]4[C@@]5(C)CC[C@H](O)C(C)(C)[C@@H]5CC[C@]43C)[C@@H]12 [BETULINIC ACID] | – | – | – | 11 | 9.7 | – | – | – | 10 | – | solubility ([5]; buffer): 166 µg/mL (≈ 363 µM) |
| C=C(C)[C@@H]1CC[C@]2([C@@H](O)CCCN(C(C)C)C(C)C)CC[C@]3(C)[C@H](CC[C@@H]4[C@@]5(C)CC[C@H](O)C(C)(C)[C@@H]5CC[C@]43C)[C@@H]12 | 1.7 | 2.2 | 1.8 | 1.6 | 2.3 | 2.1 | 2.3 | 2.3 | 1.7 | 0.7 | Activity (A549 [6]): Active; Activity (A549 [7]): Active; Activity (A549 [8]): Active; Activity (A549 [9]): Active; Activity (A549 [10]): Active; Activity (A549 [11]): >90% |
